# Results gathered from unrelated publications.
# Protocols differ between the studies behind these lines.
SMILES,system,setting,Cmax
CNC(=O)c1cc(Oc2ccc(NC(=O)Nc3cc(C(C)(C)C)nn3-c3ccc4ncccc4c3)c(F)c2)ccn1,"human, plasma","oral, 150 mg, multiple doses, twice daily",308 ng/mL
Oc1cc(O)c2c(c1)O[C@@H](c1ccc(O)c(O)c1)[C@@H](O)C2,"human, plasma","oral, 30 mg, single dose",0.7 ng/mL
CO[C@@H]1[C@H](OC(=O)N2CC(CCN3CCOCC3)C2)CC[C@]2(CO2)[C@H]1[C@@]1(C)O[C@@H]1CC=C(C)C,"human, plasma","subcutaneous, 0.2 mg, single dose, healthy volunteers",0.45 ng/mL
CS(=O)(=O)CCNCc1ccc(-c2ccc3ncnc(Nc4ccc(OCc5cccc(F)c5)c(Cl)c4)c3c2)o1,"human, serum","oral, 1250 mg, single dose",910 ng/mL
COCCOc1cnc2ccn([C@H](C)c3nnc4c(F)cc(-c5cnn(C)c5)cn34)c(=O)c2c1,"human, plasma","oral, 150 mg, multiple doses, once daily, patients",2910 ng/mL
CO[C@H]1/C=C\C=C(/C)C(=O)NC2=CC(=O)C(NCCN(C)C)=C(C[C@@H](C)C[C@H](OC)[C@H](O)[C@@H](C)/C=C(\C)[C@@H]1OC(N)=O)C2=O,"human, plasma","intravenous, 27 mg/m², patients, infusion",443 ng/mL
COc1cc(C(=O)NC2CCN(C)CC2)c(F)cc1Nc1ncc(C(F)(F)F)c(Oc2cccc3c2C(=O)N(C)C3)n1,"human, plasma","oral, 50 mg, single dose, patients",312 nM
CC(C)(O)c1ccccc1-c1ccc2[nH]c(/C=C/c3ccc(C(F)(F)F)cc3)nc2c1,"male human, plasma","oral, 225 mg, single dose, fasted, healthy volunteers",525 ng/mL
C[C@@]1(c2cc(NC(=O)c3ccc(C#N)cn3)ccc2F)C=CSC(N)=N1,"human, plasma","oral, 10 mg, single dose",83.9 ng/mL
N#CN1C[C@H](n2nc(-c3ccc(Oc4ccc(Cl)cn4)cc3)c(C(N)=O)c2N)CCC12CC2,"human, plasma","oral, 600 mg, fasted",1060 ng/mL
O=C(O)C[C@H](O)C[C@H](O)/C=C/c1c(C2CC2)nc2ccccc2c1-c1ccc(F)cc1,"human, plasma","oral, 2 mg, single dose, fasted, healthy volunteers, tablet",36.4 ng/mL
Nc1cc(C(F)(F)F)c(-c2cc(N3CCOCC3)nc(N3CCOCC3)n2)cn1,"human, plasma","oral, 25 mg/day, patients",289 ng/mL
COc1ccc([C@@H]2CN(C(=O)[C@@H](O)CO)C[C@@]2(C)[C@@H](C)O)cc1OC1CN(c2ccc(C)cn2)C1,"human, plasma","oral, 10 mg, single dose, healthy volunteers",319 ng/mL
FC(F)(F)c1ccc(CNc2ccc(Cc3c[nH]c4ncc(Cl)cc34)cn2)cn1,"human, plasma","oral, 1000 mg, multiple doses, patients",4440 ng/mL
CC(C)(Sc1ccncc1-c1ccc(C#N)c2ccccc12)C(=O)O,"male human, plasma","oral, 5 mg, single dose, fasted, healthy volunteers",72.9 ng/mL
CCn1c(=O)c(-c2cc(NC(=O)Nc3ccccc3)c(F)cc2Br)cc2cnc(NC)cc21,"human, plasma","oral, 20 mg, single dose, patients",109 ng/mL
NC(=O)c1cnc2[nH]ccc2c1N[C@@H]1[C@@H]2CC3C[C@H]1C[C@@](O)(C3)C2,"human, plasma","oral, 100 mg twice daily, multiple doses, patients",256 ng/mL
CO[C@H]1CC[C@H](N2C(=O)CNc3ncc(-c4ccc(C(C)(C)O)nc4)nc32)CC1,"human, plasma","oral, 60 mg, multiple doses, patients",480 ng/mL
CC(C)n1cc(C#N)c2cc(-n3cc(C(=O)O)cn3)ccc21,"male human, plasma","oral, 600 mg, single dose, fasted, healthy volunteers",18200 ng/mL
Br.Cc1ccc(Sc2ccccc2N2CCNCC2)c(C)c1,"human, plasma","oral, 20 mg, multiple doses, steady state, healthy volunteers",33 ng/mL
CCc1nc2c(C)cc(N3CCN(CC(=O)N4CC(O)C4)CC3)cn2c1N(C)c1nc(-c2ccc(F)cc2)c(C#N)s1,"human, plasma","oral, 600 mg, single dose, fasted, healthy volunteers",5800 ng/mL
